Screening data (PubChem BioAssay)
The list is not random: actives were taken first. Their share in the collection is about 6.7%.
CHOP inhibitor – CHOP inhibition in unfolded protein response; CHO-K1 CHOP-promoter luciferase, tunicamycin-induced, 15-18 h; 220,000 compounds, 3.8% hits; inhibition, % at 10 µM;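 active = compounds that reduced the stress-induced luciferase reporter signal by more than about 70% of percent inhibition, limit read from the data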;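 note: 0% = tunicamycin plus vehicle and 100% = wells without tunicamycin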
T cruzi inh – blocks replication of Trypanosoma cruzi; T. cruzi beta-gal in NIH3T3, luminescence, 90 h; inhibition, % (no concentration beside the values); 300,000 compounds, 1.4% hits; AID 1885;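 active = mean inhibition across valid replicates above about 55%, limit read from the data; inconclusive = mean below that limit but half or more replicates reach it; inactive = mean below it, under half of replicates reach it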;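 note: signal also drops with host cell toxicity which is not excluded here; 0% = plate median of DMSO wells and 100% = zero luminescence signal; higher percent means less beta-gal luminescence so fewer parasites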
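Incubation – ≥90 h infection period, 3 h prior cell attachment · System – NIH/3T3 fibroblasts plus reporter T. cruzi · Doses – compound pinned at 50 nL/well, DMSO · Read-out basis – percent inhibition of parasite-derived β-gal signal · Signal – luminescent β-galactosidase signal after 60 min lysis · Also added – 5000 T. cruzi trypomastigotes/well · Medium – Low-serum DMEM with 2% FBS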
Beta apoptosis – beta cell apoptosis inhibition; protection from apoptosis, % (concentration not given with the values); AID 435005; INS-1E cytokine-induced death, ATP luminescence, 48 h; percent of positive-control rescue, neutral wells zero; 300,000 compounds, 0.8% hits;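 active = Every replicate reaches about 75%, or at least half do and their mean reaches it too, limit read from the data; inconclusive = At least half of replicates reach the limit but their mean does not; inactive = Under half of replicates reach the limit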;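 note: 0% = cytokine-treated negative control wells and 100% = positive control rescue; higher means more ATP so stronger rescue from cytokine killing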
CSC inhib – cancer stem cell inhibition; 300,000 compounds, 1.1% hits; inhibition, % at 7.5 µM; AID 2717; cancer stem cell-like cells viability, luminescence; in the data active = inhibition above about 75%; inconclusive = no clear call, values can overlap the other calls; tested in HMLE shEcad cells
NR3A LBD binder – modulators (binders) of human NR3A ligand-binding domain. Tm shift relative to glycine control, % at 25 µM. 340,000 compounds, 2.5% hits. NR3A LBD differential scanning fluorimetry, Tm shift; 0% = protein alone, 100% = glycine-bound protein;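 active = melting temperature shift of at least 10% of the positive control shift, at one fixed dose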
PREPL inhibitor – inhibits the human prolyl oligopeptidase-like enzyme; 320,000 compounds, 0.68% hits; recombinant PREPL, fluorescence polarization activity-based probe; Q4J6C6; inhibition, % at 5.96 µM; in the data active = inhibition above about 43%;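 note: 0% = enzyme with DMSO and 100% = wells lacking enzyme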
Target sequence (Q4J6C6 whole entry, looked up): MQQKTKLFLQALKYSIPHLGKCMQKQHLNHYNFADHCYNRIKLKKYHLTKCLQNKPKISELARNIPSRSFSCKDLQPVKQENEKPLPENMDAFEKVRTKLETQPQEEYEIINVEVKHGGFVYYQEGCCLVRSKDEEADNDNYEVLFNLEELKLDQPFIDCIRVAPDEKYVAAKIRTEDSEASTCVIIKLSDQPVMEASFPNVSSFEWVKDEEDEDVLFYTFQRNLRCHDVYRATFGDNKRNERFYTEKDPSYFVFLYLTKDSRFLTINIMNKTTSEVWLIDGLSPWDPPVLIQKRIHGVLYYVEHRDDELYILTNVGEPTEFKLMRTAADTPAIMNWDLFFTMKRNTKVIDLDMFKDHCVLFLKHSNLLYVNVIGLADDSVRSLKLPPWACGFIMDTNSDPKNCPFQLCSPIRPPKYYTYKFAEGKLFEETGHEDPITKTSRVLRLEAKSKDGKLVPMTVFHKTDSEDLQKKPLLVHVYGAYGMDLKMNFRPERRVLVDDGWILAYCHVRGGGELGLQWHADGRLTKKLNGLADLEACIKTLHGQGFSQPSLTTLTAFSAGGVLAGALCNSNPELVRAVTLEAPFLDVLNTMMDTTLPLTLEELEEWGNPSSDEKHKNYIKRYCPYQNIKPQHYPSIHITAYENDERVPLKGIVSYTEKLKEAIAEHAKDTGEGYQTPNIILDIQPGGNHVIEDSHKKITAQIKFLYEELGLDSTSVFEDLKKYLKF
* hit, by the source's call; ? = inconclusive; / = no result given.

SMILES	CHOP inhibitor	T cruzi inh	Beta apoptosis	CSC inhib	NR3A LBD binder	PREPL inhibitor
CC1CCCCC1NC(=O)C1CCCN(S(=O)(=O)c2ccc(-n3cnnn3)cc2)C1 (centres undefined)	/	6	-9	-2	0	-2
O=C(CC1Nc2ccccc2NC1=O)Nc1ccc2c(c1)OCO2 (centres undefined)	12	-14	-5	-8	-10	5
CC1CCC(C(C)C)C(OC(=O)C[n+]2cc(-c3ccc(Cl)cc3)n3c2CCC3)C1 (centres undefined)	-3	60*	5	13	0	33
Cc1ccc(S(=O)(=O)N2[C@@H](c3ccc(C(C)(C)C)cc3)C(C(=O)O)=CC[C@H]2c2cccc(Cl)c2)cc1	/	/	-3	138*	-1	-2
O=C(CCCN1C(=O)C2CC=CCC2C1=O)Nc1cccc(F)c1 (centres undefined)	/	-2	-1	-9	11*	-1
C/C(=N\NC(=O)COc1ccc(C(C)(C)C)cc1)c1ccc(-n2ccnc2)cc1	95*	13	-4	12	-1	4
Cc1c(O)ccc2c(CN3CCN(Cc4ccccc4)CC3)cc(=O)oc12	/	56*	-3	1	-2	3
Cc1ccc(/C=C/C(=O)NC2CCCCCCC2)o1	54	-7	6	145*	-2	10
COc1ccccc1C(=O)NC(C)c1ccc(-n2ccnc2)cc1 (centres undefined)	/	0	-1	1	1	3
C/C(=N\NC(=O)CNc1cccc(C(F)(F)F)c1)c1cccc(Br)c1	68	5	-9	-12	8	9
COc1ccc(OCC(=O)N(C)CC2COc3ccccc3O2)cc1 (centres undefined)	/	/	-2	-6	-1	-5
Oc1[nH]c2ccc(Br)cc2c1N=Nc1ccc(F)cc1	/	24	-5	13	30*	17
CCOC(=O)c1cnc(SC)nc1Oc1cccc(NC(=O)c2ccc(C)cc2)c1	12	-1	-1	8	17*	4
CC(=O)Nc1ccc(C2NC(=O)CCC2[N+](=O)[O-])cc1 (centres undefined)	/	-9	4	10	2	8
O=C(CSc1ncc(C(=O)O)n1-c1ccc(F)cc1)NCc1ccc2c(c1)OCO2	14	-2	1	-11	-2	2
Cn1c(-c2c(N)n(CCc3ccccc3)c3nc4ccccc4nc23)nc2ccccc21	-44	52	45	40	11*	23
Cc1ccc(C)c(-n2c(-c3csc(C)c3C)n[nH]c2=S)c1	21	12	3	-2	-3	14
Cc1cccc2sc(NNC(=O)c3cc(-c4cccs4)nc4ccccc34)nc12	6	17	/	103*	-5	7
O=C(CSc1nnc(NC(=O)C2CC2)s1)Nc1ccc(F)cc1	27	-2	-5	/	14*	-24
Fc1ccc(NC(=S)Nc2cccnc2)cc1Cl	18	6	-2	3	-1	18
COc1cc(C)c(S(=O)(=O)NOCc2ccccc2)c(C)c1C	/	25	-7	31	0	1
O=[N+]([O-])c1cc(C(F)(F)F)ccc1NCCCCNS(=O)(=O)c1ccc2ccccc2c1	83*	15	20	/	5	-27
CN(C)S(=O)(=O)c1cc(NC(=O)CSc2nn(-c3ccc(Cl)cc3)c(=S)s2)ccc1Cl	48	-6	3	16	16*	-18
O=c1[nH]c(/C=C/c2cccc3ccccc23)nc2ccccc12	-26	-20	41	6	-2	-7
O=C(CN1C(=O)NC2(CCc3ccccc32)C1=O)NCc1ccc(F)cc1 (centres undefined)	/	/	/	/	-2	/
SMILES	CHOP inhibitor	T cruzi inh	Beta apoptosis	CSC inhib	NR3A LBD binder	PREPL inhibitor
CC(C)C1C(c2ccccc2)NC(c2ccccc2)CC1(O)c1ccc(F)cc1 (centres undefined)	80*	17	/	70	-3	-31
CC(C)Cc1nnc(NC(=O)c2cc3c(s2)CCC3)s1	85*	-3	0	-7	-1	-4
COc1ccc(C(=O)/C=C/c2ccc(N3CCCCC3)c([N+](=O)[O-])c2)c(OC)c1	-13	4	-3	97*	-4	4
Cn1cccc1C(=O)OCc1ccc(C(C)(C)C)cc1	/	30	8	1	4	9
COc1ccc(/C=N/NC(=O)c2nc(-c3ccccc3)cc(-c3ccccc3)n2)cc1OC	-19	40	5	-11	-1	-11
CCCCN(C)CC(O)Cn1cc(/C=C/C(=O)c2ccc(C)cc2)c2ccccc21 (centres undefined)	/	?	10	82*	-1	45*
O=C1CSC(c2cccc([N+](=O)[O-])c2)N1CCc1ccccc1 (centres undefined)	/	6	1	-12	3	/
COc1cc([N+](=O)[O-])ccc1-c1ccc(C(=O)Nc2ccc(NC(C)=O)cc2)o1	61	-7	2	-3	-5	4
COc1ccc(C=CC(=O)c2cc(O)ccc2O)cc1	/	/	/	/	32*	/
Cc1ccc(NC(=O)C2CCN(S(=O)(=O)c3cc([N+](=O)[O-])ccc3Cl)CC2)nc1	/	/	4	25	-1	21
CC(C)CCNC(=S)Nc1ccc([N+](=O)[O-])cc1	38	9	38	-1	4	12
CCOC(=O)c1cccc2c1-c1ccccc1/C2=N/O	82*	-17	-10	35	-14	3
COc1ccc(CC(=O)Nc2ccc(-c3noc(-c4cc(OC)c(OC)c(OC)c4)n3)cc2)cc1	13	/	/	-1	0	2
CCOc1ccc2[nH]c(=O)c(CN(CCc3ccccc3)C(=O)c3cnccn3)cc2c1	21	33	-3	-1	-1	4
O=C(Nc1cccc(Cl)c1)c1cc(N=Nc2ccc([N+](=O)[O-])cc2Cl)ccc1O	36	-2	46	128*	19*	7
CC(C)CC(=O)NC(=S)NCCc1ccccc1	57	-5	1	-7	-5	3
CCOc1ccc(NC(=O)CN(C)S(=O)(=O)c2cccc3cccnc23)cc1	/	-3	4	6	0	4
Oc1c(Br)cc(/C=N/Nc2ccc(Cl)nn2)cc1Br	/	5	3	-2	3	18
CC1CCCCC1NC(=O)C1CCC(CNc2c(N3CCCCC3)c(=O)c2=O)CC1 (centres undefined)	-6	1	-1	-2	-2	0
COc1ccc(-c2csc3ncnc(N4CCN(c5cccc(Cl)c5)CC4)c23)cc1	/	43	17	36	18*	0
Cc1cccc(C(=O)N[C@H](C(=O)Nc2ncc(C)s2)C(C)C)c1	39	0	76*	79*	1	18
COc1ccccc1C(=O)NNC(=O)C1CCCO1 (centres undefined)	/	-7	1	-11	-1	7
C=CCn1nnnc1SCC(=O)Nc1cccc(C(F)(F)F)c1	/	-6	0	-9	16*	2
CCCCn1c(=O)[nH]c(=O)c2c1nc(Cn1ncc(Cl)c(Cl)c1=O)n2CCC	/	23	4	-2	3	14
CC(C)(C)C(O)CN1CCCC1 (centres undefined)	0	5	1	5	-2	9
COc1ccc(-c2nc3ccccc3c(=O)n2N)cc1	-12	2	-2	-2	-1	0
COc1cc(OC)cc(C(=O)N[C@H](C(=O)Nc2nc(-c3cc(OC)ccc3OC)cs2)C(C)C)c1	33	42	-5	0	-1	-5
